Source: PubChem BioAssay
Runt-SMMHC FRET = Runt domain-CBFb-SMMHC interaction inhibition; Cerulean-Runt/Venus-CBFb-SMMHC FRET ratio 530/480, 1 h; Q01196+Q13951; inhibition, % at 20 µM; 0.74% of 220,000 active;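 active = mean inhibition across duplicate retests at 20 µM reaching about 50%, limit read from the data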;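 note: 0% = DMSO wells and 100% = wells with excess untagged CBFb-SMMHC; inhibitors lower the FRET ratio by blocking Runt binding to CBFb-SMMHC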
Target sequence (Q01196 whole entry, looked up, the tested form may be a part): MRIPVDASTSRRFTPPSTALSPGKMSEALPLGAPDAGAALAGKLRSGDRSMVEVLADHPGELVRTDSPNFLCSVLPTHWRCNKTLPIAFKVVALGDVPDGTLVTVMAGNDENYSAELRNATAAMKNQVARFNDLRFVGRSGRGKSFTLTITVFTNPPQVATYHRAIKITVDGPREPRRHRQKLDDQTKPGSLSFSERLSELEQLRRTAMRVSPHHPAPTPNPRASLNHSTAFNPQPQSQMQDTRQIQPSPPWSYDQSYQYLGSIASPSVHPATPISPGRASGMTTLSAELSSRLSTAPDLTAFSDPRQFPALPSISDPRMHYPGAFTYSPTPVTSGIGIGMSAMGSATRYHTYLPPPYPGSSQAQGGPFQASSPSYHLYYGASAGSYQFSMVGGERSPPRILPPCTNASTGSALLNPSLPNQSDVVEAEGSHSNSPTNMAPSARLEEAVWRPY
Target sequence (Q13951 whole entry, looked up, the tested form may be a part): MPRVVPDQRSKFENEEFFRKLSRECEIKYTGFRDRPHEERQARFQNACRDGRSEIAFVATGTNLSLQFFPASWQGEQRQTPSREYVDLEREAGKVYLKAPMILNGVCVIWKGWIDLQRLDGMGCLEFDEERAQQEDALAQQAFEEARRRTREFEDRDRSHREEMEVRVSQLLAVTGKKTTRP
RanGTP-Impb inh = inhibitors of RanGTP-importin-beta interaction, primary screen, biochemical, FRET, CFP-Ran, YFP-importin-beta, homogeneous; cell-free CFP-Ran/YFP-importin-beta FRET ratio; inhibition, % (concentration not given with the values); 1.1% of 300,000 active;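 active = more than half of the replicate wells show a fall in the fluorescence ratio signal beyond about 16%, limit read from the data, passing the limit was not always enough; inconclusive = exactly half of the replicate wells pass the set limit; inactive = fewer than half of replicates pass the limit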;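 note: 0% = DMSO wells and 100% = Ran loaded with GDP instead of GTP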
proKLK7 act = proKLK7 (human) activation, primary screen; P49862; activation, % at 7 µM; 0.9% of 370,000 active; purified proKLK7, EDANS-DABCYL substrate fluorescence; 100% is mature enzyme control, 0% vehicle; AID 652039;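 active = activation above the mean of all tested compounds plus 3 SD, computed per campaign excluding outliers beyond control limits, cut at about 13% in these data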
MEX-5 binding = C. elegans MEX-5 TCR-2 RNA binding activity; 0.38% of 300,000 active; activity score (negative = inhibition of binding), % at 10 µM; MEX-5/FITC-TCR2 RNA binding, fluorescence polarization; stronger effect = lower value; AID 1832;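 active = inhibition past about -25% in most replicates, and total fluorescence under double the plate's negative control median, limit read from the data; inconclusive = replicates evenly split on the limit, or fluorescence at least double controls; inactive = too little inhibition in most replicates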;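 note: 0% = DMSO and -100% = 5 µM competing unlabeled TCR2 RNA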
Runt-CBFb FRET = inhibitors of human RUNX1 Runt domain binding to CBFb; 0.46% of 220,000 active; Cerulean-Runt/Venus-CBFb FRET ratio 530/480, 1 h; Q01196+Q13951; inhibition, % at 20 µM; AID 1496;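 active = inhibition over about 50% at 20 µM in the single-dose screen, limit read from the data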;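 note: 0% = DMSO wells and 100% = excess unlabeled CBFb competitor control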
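Reagent – Venus-CBFb binding partner, 100 nM · Assay system – Cerulean-tagged RUNX1 Runt domain (FRET donor) fusion protein · Input – 100 nM per protein · Incubation – two 1 h room-temperature incubations shielded from light · Measured by – FRET fluorescence · Medium – Tris buffer pH 7.5 with salts and BSA · Benchmarks – unlabeled CBFb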
Numbers without * were called inactive; ? = inconclusive; nt = no result given. Only some compounds are listed: those with a hit (about 2.1% of all), similar ones and a draw of the others.

SMILES | Runt-SMMHC FRET | RanGTP-Impb inh | proKLK7 act | MEX-5 binding | Runt-CBFb FRET
O=C(O)c1[nH]c2ccccc2c1C(c1cc(Cl)cc([N+](=O)[O-])c1O)c1c(C(=O)O)[nH]c2ccccc12 | nt | 2 | 0 | -61* | nt
Cc1nc2ccccn2c1C(=O)NCCCN1CCOCC1 | 1 | 7 | 1 | -5 | -1
OCc1ccccc1-c1cnc2sc(NCc3ccc(F)cc3)nn12 | nt | nt | 0 | nt | nt
Cc1cccc(C)c1NC(=O)/C(C#N)=C/c1ccc(-c2ccc(C(=O)O)cc2)o1 | nt | 37* | 1 | -22 | nt
COc1ccc2cc(-c3cc(C(=O)OCC(=O)NC4CCS(=O)(=O)C4)c4ccccc4n3)ccc2c1 (configuration not stated) | 79* | 24* | -4 | 4 | -9
CCN(CCNC(=O)[C@H]1C=C(OC)C(=O)C[C@H](c2ccccc2)[C@H]1C)C(C)=O | nt | nt | -1 | nt | nt
CCCCOc1ccc(C(=O)NC2CCCCN(CC)C2=O)cc1 (configuration not stated) | nt | nt | 0 | nt | nt
CC(=O)Nc1cncc(-c2cccc(C(=O)NCCN(C)C)c2)n1 | nt | nt | 1 | nt | nt
CCCn1c(SCC(=O)NCCCN2CCCC2=O)nc2ccccc2c1=O | nt | nt | 0 | nt | nt
Cn1c(=O)c2c(-c3ccccc3)n(-c3ccc(N)cc3)cc2n(C)c1=O | nt | nt | 3 | nt | nt
CCOc1ccc(/C=C(\C(=O)O)c2ccc(S(=O)(=O)N3CCCCC3)s2)cc1OC | nt | nt | 0 | nt | nt
COC(=O)C1=C(C)N=C2SC(C#N)=C(N)N2C1c1ccc(OCc2ccccc2)cc1 (configuration not stated) | 11 | 25* | 0 | -2 | -20
O=C1C=CC(=O)N1c1cccc(-c2ccccc2)c1 | 73* | -2 | 0 | -3 | 38
N#CC(c1nc2ccccc2nc1N1CCOCC1)S(=O)(=O)c1ccccc1 (configuration not stated) | 3 | 16* | 0 | nt | 14
COc1ccc(/C=C2\SC(=O)NC2=S)cc1OC | -15 | -105 | 0 | -36* | 3
O=C(CC1S/C(=N/N=C/c2ccco2)NC1=O)Nc1ccccc1 (configuration not stated) | 17 | 139* | 0 | -2 | 2
Cc1c(O)ccc2c(CC(=O)N[C@@H](Cc3c[nH]c4ccccc34)C(=O)O)cc(=O)oc12 | nt | 21* | -28 | -4 | nt
CN(C)c1ccc(/C=N/NC(=O)c2cnc3ccccc3c2)cc1 | -49 | 1 | 0 | -44* | -21
CC(C)(C)n1nnnc1CN(Cc1ccco1)Cc1cc2cc3c(cc2[nH]c1=O)OCO3 | 60 | -11 | 28* | 0 | -31
COc1cc(C(=S)N2CCCCC2)ccc1O | -115 | nt | 0 | nt | 18
C/C(=N/NC(=O)c1ccoc1C)c1cccs1 | nt | nt | 0 | nt | nt
O=C1CS/C(=C\[N+](=O)[O-])N1c1ccccc1 | -6 | 2 | 0 | -45* | -5
CCCCn1c(=NC(C)=O)c(C#N)cc2c(=O)n3cccc(C)c3nc21 | nt | 85* | 3 | 2 | nt
COc1ccc(-c2nc3c(C)cc(Br)cn3c2CC2CCCCC2)cc1OC | nt | nt | -1 | nt | nt
COc1ccccc1N1CCN(c2nc3ccccn3c(=O)c2C=O)CC1 | -3 | 5 | 0 | 2 | -1
SMILES | Runt-SMMHC FRET | RanGTP-Impb inh | proKLK7 act | MEX-5 binding | Runt-CBFb FRET
Cc1[nH]nc2c1C(c1ccc(O)cc1)C1=C(CC(C)(C)CC1=O)N2 (configuration not stated) | -1 | -1 | 0 | 1 | 0
CCOC(=O)c1c(NC(C)=O)sc2c1CCCNC2=O | -3 | 3 | 0 | 1 | 2
COc1ccc(C2C(C#N)=C(N)SC(N)=C2C#N)cc1OC | 12 | 48* | -3 | 2 | 13
CCN1CCS/C1=C/C=C/C1=[N+](CC)CCS1 | 120* | -3 | nt | 3 | 140*
CC1(OC(=O)C2CCCC2)C(=O)C=C2C=C(c3ccsc3)N(C(CO)CO)C=C2C1=O (configuration not stated) | 28 | 18* | 1 | -1 | 3
Cc1ccc(-c2cc(-c3ccc(Cl)cc3)c(C#N)c(N)n2)o1 | 33 | 16* | 2 | -1 | 34
COC(=O)[C@]12C[C@H](CC(=O)N3CCCC3)C(=O)N(CCC3=CCCCC3)C1=C[C@H](C(C)(C)C)O[C@@H]2C | nt | nt | 0 | nt | nt
COC(=O)[C@H](CC(C)C)NC(=O)/C=C/[C@H]1O[C@@H](n2cc(C)c(=O)[nH]c2=O)C[C@@H]1O | nt | nt | 0 | nt | nt
CCNC(=O)N1C(CC(=O)OCC)C(=O)NC2CCCCC21 (configuration not stated) | 3 | 2 | 1 | -3 | 0
O=C(CP(=O)(c1ccccc1)c1ccccc1)N/N=C/c1cc(Br)cc(Br)c1O | 60 | 21* | 0 | nt | 31
COc1ccc(C2CC(=O)C3=C(C2)Nc2ccccc2N(C(=O)C2CC2)C3c2cccnc2)cc1OC (configuration not stated) | 5 | -1 | 1 | 0 | 1
COc1ccc2c(C)c(CC(=O)N3CCN(C(=O)C4COc5ccccc5O4)CC3)c(=O)oc2c1 (configuration not stated) | nt | 0 | 3 | 3 | nt
COc1ccc(CC(=O)Nc2sc3c(c2C(N)=O)CCCC3)cc1 | nt | 3 | 0 | 0 | nt
O=C1NC(c2ccc(Br)cc2)Nc2sc3c(c21)CCC3 (configuration not stated) | -11 | -4 | 0 | -2 | 10
COc1ccc(C2=CC3=CC(=O)C(C)(O)C(=O)C3=CO2)cc1 (configuration not stated) | nt | -10 | nt | -38* | nt
Cc1cc(C)c2c(N)c(C(=O)Nc3ccccc3Cl)sc2n1 | nt | 1 | 0 | 1 | nt
Cc1ccc2nc(-c3ccc(NC(=O)CSc4nnc(-c5cc(-c6ccc(F)cc6)n[nH]5)n4N)cc3)sc2c1 | nt | nt | 5 | nt | nt
